ChEMBL document CHEMBL1212805, “Evaluation of WLBU2 peptide and 3-O-octyl-sn-glycerol lipid as active ingredients for a topical microbicide formulation targeting Chlamydia trachomatis” (Antimicrob Agents Chemother, 2010)
The source made the active and inactive calls.

Assays:
[1] = tested on: Chlamydia trachomatis; test: Antibacterial activity against Chlamydia trachomatis serovar E after 5 mins by MCC assay in presence of simulated seminal fluid; format: functional
Procedure, shortened: (§1)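 C. trachomatis serovar EBs (5 × 10⁶ IFU/ml) diluted in 100% VFS (zinc-free for SFS), 100% SFS or 10% HSA, mixed 1:1 with five 4-fold SPG dilutions (final 60 μM/30 mM top; 50% VFS, 50% SFS, 5% HSA). After 5 or 120 min, diluted 1:40, inoculated onto McCoy monolayers. Inclusions stained with anti-LPS/FITC after 36–48 h. Inhibition versus no-drug control in the same fluid; MCC is complete inhibition.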

[2] = Cytotoxicity against mouse McCoy cells after 48 hrs at =<30 uM by MCC assay; format: cell-based
Procedure, shortened: (§2)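 Cytotoxicity was tested by running the MCC procedure without inoculum: compound diluted in half with SPG, then diluted 1:40 onto McCoy monolayers and incubated 48 h at 37°C. Read-out by Alamar Blue, MTT and LDH kits. SPG served as negative control and Triton X-100 as positive control. Nontoxic was defined as <10% toxicity in all methods.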

[3] = tested on: Chlamydia trachomatis; test: Antibacterial activity against Chlamydia trachomatis serovar D assessed as change in MCC at pH 4 to 8 after 5 mins by MCC assay in presence of sucrose- phosphate-glutamate buffer; format: functional, organism-based
Procedure, shortened: (§3)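 Compounds and EBs were each diluted in SPG at pH 4, 5.5, 7 or 8 and mixed 1:1, so exposure pH was constant. Five 4-fold dilutions were used (top 60 μM peptide, 30 mM lipid). After 5 or 120 min, the mix was diluted 1:40 in pH 7.5 SPG and plated on McCoy cells. Inclusion counts were compared with a no-drug control at the same pH and time.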

[4] = tested on: Chlamydia trachomatis; test: Antibacterial activity against Chlamydia trachomatis serovar L2 after 5 mins by MCC assay in presence of simulated human serum albumin; format: functional; details: serovar L2, 5 min; procedure, shortened: as §1
[5] = tested on: Chlamydia trachomatis; test: Antibacterial activity against Chlamydia trachomatis serovar E assessed as change in MCC at pH 4 to 8 after 5 mins by MCC assay in presence of sucrose- phosphate-glutamate buffer; format: functional, organism-based; procedure, shortened: as §3
[6] = tested on: Chlamydia trachomatis; test: Antibacterial activity against Chlamydia trachomatis serovar D after 120 mins by MCC assay in presence of simulated vaginal fluid; format: functional; details: 2 h; procedure, shortened: as §1
[7] = tested on: Chlamydia trachomatis; test: Antibacterial activity against Chlamydia trachomatis serovar L2 after 5 mins by MCC assay in presence of simulated vaginal fluid; format: functional; details: serovar L2, 5 min; procedure, shortened: as §1
[8] = tested on: Chlamydia trachomatis; test: Antibacterial activity against Chlamydia trachomatis serovar L2 at => 6.25 mM after 5 mins relative to control; format: functional
[9] = tested on: Chlamydia trachomatis; test: Antibacterial activity against Chlamydia trachomatis serovar D after 5 mins by MCC assay in presence of simulated seminal fluid; format: functional; procedure, shortened: as §1
[10] = tested on: Chlamydia trachomatis; test: Antibacterial activity against Chlamydia trachomatis serovar E assessed as change in MCC at pH 4 to 8 after 120 mins by MCC assay in presence of sucrose- phosphate-glutamate buffer; format: functional, organism-based; procedure, shortened: as §3
[11] = tested on: Chlamydia trachomatis; test: Antibacterial activity against Chlamydia trachomatis serovar D assessed as change in MCC at pH 4 to 8 after 120 mins by MCC assay in presence of sucrose- phosphate-glutamate buffer; format: functional, organism-based; procedure, shortened: as §3
[12] = tested on: Chlamydia trachomatis; test: Antibacterial activity against Chlamydia trachomatis serovar L2 at 3.13 mM after 120 mins relative to control; format: functional; details: serovar L2, 2 h
Procedure, shortened: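 Serovar L2 EBs (5 × 10⁶ IFU/ml in SPG, pH 7.5) mixed 1:1 with ten 2-fold SPG dilutions (final 50 μM top peptide, 25 mM lipid), exposed 5 or 120 min, diluted 1:40, plated on McCoy cells; fixed with methanol after 36–48 h, anti-LPS/FITC stained. Triplicate wells, three fields each, three independent days; percent inhibition versus no-drug control ± SD.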

[13] = tested on: Chlamydia trachomatis; test: Antibacterial activity against Chlamydia trachomatis serovar E after 120 mins by MCC assay in presence of simulated vaginal fluid; format: functional; details: 2 h; procedure, shortened: as §1
[14] = tested on: Chlamydia trachomatis; test: Antibacterial activity against Chlamydia trachomatis serovar L2 after 120 mins by MCC assay in presence of simulated seminal fluid; format: functional; details: serovar L2, 2 h; procedure, shortened: as §1
[15] = tested on: Chlamydia trachomatis; test: Antibacterial activity against Chlamydia trachomatis serovar L2 after 120 mins by MCC assay in presence of simulated human serum albumin; format: functional; details: serovar L2, 2 h; procedure, shortened: as §1
[16] = tested on: Chlamydia trachomatis; test: Antibacterial activity against Chlamydia trachomatis serovar L2 after 5 mins by MCC assay in presence of simulated seminal fluid; format: functional; details: serovar L2, 5 min; procedure, shortened: as §1
[17] = tested on: Chlamydia trachomatis; test: Antibacterial activity against Chlamydia trachomatis serovar E after 120 mins by MCC assay in presence of simulated seminal fluid; format: functional; details: 2 h; procedure, shortened: as §1
[18] = tested on: Chlamydia trachomatis; test: Antibacterial activity against Chlamydia trachomatis serovar D after 120 mins by MCC assay in presence of simulated seminal fluid; format: functional; details: 2 h; procedure, shortened: as §1
[19] = tested on: Chlamydia trachomatis; test: Antibacterial activity against Chlamydia trachomatis serovar D after 120 mins by MCC assay in presence of simulated human serum albumin; format: functional; details: 2 h; procedure, shortened: as §1
[20] = tested on: Chlamydia trachomatis; test: Antibacterial activity against Chlamydia trachomatis serovar E after 5 mins by MCC assay in presence of simulated vaginal fluid; format: functional; procedure, shortened: as §1
[21] = tested on: Chlamydia trachomatis; test: Antibacterial activity against Chlamydia trachomatis serovar D after 5 mins by MCC assay in presence of simulated vaginal fluid; format: functional; procedure, shortened: as §1
[22] = tested on: Chlamydia trachomatis; test: Antibacterial activity against Chlamydia trachomatis serovar D at 1.88 mM at pH 5.5 after 5 mins by MCC assay in presence of sucrose- phosphate-glutamate buffer; format: functional, organism-based; details: in the assay text read “after 120 mins” for “after 5 mins”; procedure, shortened: as §3
[23] = tested on: Chlamydia trachomatis; test: Antibacterial activity against Chlamydia trachomatis serovar D after 5 mins by MCC assay in presence of simulated human serum albumin; format: functional; procedure, shortened: as §1
[24] = Cytotoxicity against mouse McCoy cells after 48 hrs at =<30 uM by almar blue assay; format: cell-based; procedure, shortened: as §2
[25] = tested on: Chlamydia trachomatis; test: Antibacterial activity against Chlamydia trachomatis serovar E after 120 mins by MCC assay in presence of simulated human serum albumin; format: functional; details: 2 h; procedure, shortened: as §1
[26] = tested on: Chlamydia trachomatis; test: Antibacterial activity against Chlamydia trachomatis serovar D at 1.88 mM at pH 4 after 5 mins by MCC assay in presence of sucrose- phosphate-glutamate buffer; format: functional, organism-based; details: in the assay text read “after 120 mins” for “after 5 mins”; procedure, shortened: as §3
[27] = tested on: Chlamydia trachomatis; test: Antibacterial activity against Chlamydia trachomatis serovar D at 1.88 mM at pH 8 after 5 mins by MCC assay in presence of sucrose- phosphate-glutamate buffer; format: functional, organism-based; details: in the assay text read “after 120 mins” for “after 5 mins”; procedure, shortened: as §3
[28] = tested on: Chlamydia trachomatis; test: Antibacterial activity against Chlamydia trachomatis serovar E after 5 mins by MCC assay in presence of simulated human serum albumin; format: functional; procedure, shortened: as §1
[29] = tested on: Chlamydia trachomatis; test: Antibacterial activity against Chlamydia trachomatis serovar L2 after 120 mins by MCC assay in presence of simulated vaginal fluid; format: functional; details: serovar L2, 2 h; procedure, shortened: as §1

SMILES: CCCCCCCCOC[C@H](O)CO
- MCC [1]: 30 mM
- Activity [2]: Non-toxic
- Activity [3]: Active
- MCC [4]: 30 mM
- Activity [5]: Active
- MCC [6]: 7.5 mM
- MCC [7]: 7.5 mM
- inhibition (INH) [8]: 100%
- MCC [9]: 30 mM
- Activity [10]: Active
- Activity [11]: Active
- inhibition at 3130 µM [12]: 98.2%
- MCC [13]: 7.5 mM
- MCC [14]: 7.5 mM
- MCC [15]: 7.5 mM
- MCC [16]: 30 mM
- MCC [17]: 7.5 mM
- MCC [18]: 7.5 mM
- MCC [19]: 7.5 mM
- MCC [20]: 7.5 mM
- MCC [21]: 7.5 mM
- Activity [22]: Active
- MCC [23]: 30 mM
- Activity [24]: Non-toxic
- MCC [25]: 7.5 mM
- Activity [26]: Active
- Activity [27]: Active
- MCC [28]: 30 mM
- MCC [29]: 7.5 mM
